{"source": "ChEMBL document CHEMBL4622841", "about": "“Structural modifications of indolinones bearing a pyrrole moiety and discovery of a multi-kinase inhibitor with potent antitumor activity” (Bioorg Med Chem, 2020)", "key": {"[1]": {"system": "MKN-74", "assay": "Induction of apoptosis in human MKN74 cells assessed as necrotic cells at 0.3 uM incubated for 72 hrs by Annexin-V-FITC/propidium iodide staining-based flow cytometric analysis (reference value: 6.29%)", "format": "functional"}, "[2]": {"biological_target": "Platelet-derived growth factor receptor beta (Homo sapiens, UniProt P09619)", "sequence (P09619 whole entry, the tested form may be a part)": "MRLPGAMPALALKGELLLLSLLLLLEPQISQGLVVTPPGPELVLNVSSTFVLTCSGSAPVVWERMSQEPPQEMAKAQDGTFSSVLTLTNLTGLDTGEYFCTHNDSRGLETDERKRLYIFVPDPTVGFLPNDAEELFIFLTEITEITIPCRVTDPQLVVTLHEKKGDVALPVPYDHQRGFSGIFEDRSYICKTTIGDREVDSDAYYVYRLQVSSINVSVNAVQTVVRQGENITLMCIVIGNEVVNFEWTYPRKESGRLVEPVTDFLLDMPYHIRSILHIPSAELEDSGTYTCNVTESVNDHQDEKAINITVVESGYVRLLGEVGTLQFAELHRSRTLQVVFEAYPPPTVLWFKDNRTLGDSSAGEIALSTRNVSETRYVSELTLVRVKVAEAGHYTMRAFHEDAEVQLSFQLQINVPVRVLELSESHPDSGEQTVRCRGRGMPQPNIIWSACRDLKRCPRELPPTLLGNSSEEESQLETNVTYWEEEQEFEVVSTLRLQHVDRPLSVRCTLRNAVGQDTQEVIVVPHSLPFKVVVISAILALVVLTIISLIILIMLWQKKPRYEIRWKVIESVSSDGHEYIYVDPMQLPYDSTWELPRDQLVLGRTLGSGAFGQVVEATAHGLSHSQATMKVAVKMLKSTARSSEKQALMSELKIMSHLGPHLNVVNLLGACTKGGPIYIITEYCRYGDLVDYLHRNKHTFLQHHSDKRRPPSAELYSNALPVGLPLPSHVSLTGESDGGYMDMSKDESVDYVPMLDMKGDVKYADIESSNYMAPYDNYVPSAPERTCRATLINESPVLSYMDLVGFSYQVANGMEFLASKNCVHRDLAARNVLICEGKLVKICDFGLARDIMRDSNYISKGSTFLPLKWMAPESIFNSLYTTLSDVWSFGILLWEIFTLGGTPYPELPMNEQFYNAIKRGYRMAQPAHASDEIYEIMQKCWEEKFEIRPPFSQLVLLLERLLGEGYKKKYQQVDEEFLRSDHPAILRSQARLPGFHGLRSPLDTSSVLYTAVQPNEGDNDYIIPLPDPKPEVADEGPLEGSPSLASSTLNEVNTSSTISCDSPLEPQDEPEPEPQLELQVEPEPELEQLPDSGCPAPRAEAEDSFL", "assay": "Inhibition of N-terminal GST-fused human PDGFRbeta cytoplasmic domain (557 to 1106 (end) residues) expressed in baculovirus expression system using FAM-labeled peptide and ATP as substrate preincubated for 10 mins followed by substrate addition measured after 1 hr by mobility shift assay"}, "[3]": {"assay": "Inhibition of GST-tagged human recombinant VEGFR3 cytoplasmic domain (800 to 1297 residues) Q890H/V1128L/H1146R mutant expressed in baculovirus expression system using FAM-labeled peptide and ATP as substrate preincubated for 10 mins followed by substrate addition measured after 1 hr by mobility shift assay"}, "[4]": {"biological_target": "Proto-oncogene tyrosine-protein kinase Src (Homo sapiens, UniProt P12931)", "sequence (P12931 2-536 limits assumed)": "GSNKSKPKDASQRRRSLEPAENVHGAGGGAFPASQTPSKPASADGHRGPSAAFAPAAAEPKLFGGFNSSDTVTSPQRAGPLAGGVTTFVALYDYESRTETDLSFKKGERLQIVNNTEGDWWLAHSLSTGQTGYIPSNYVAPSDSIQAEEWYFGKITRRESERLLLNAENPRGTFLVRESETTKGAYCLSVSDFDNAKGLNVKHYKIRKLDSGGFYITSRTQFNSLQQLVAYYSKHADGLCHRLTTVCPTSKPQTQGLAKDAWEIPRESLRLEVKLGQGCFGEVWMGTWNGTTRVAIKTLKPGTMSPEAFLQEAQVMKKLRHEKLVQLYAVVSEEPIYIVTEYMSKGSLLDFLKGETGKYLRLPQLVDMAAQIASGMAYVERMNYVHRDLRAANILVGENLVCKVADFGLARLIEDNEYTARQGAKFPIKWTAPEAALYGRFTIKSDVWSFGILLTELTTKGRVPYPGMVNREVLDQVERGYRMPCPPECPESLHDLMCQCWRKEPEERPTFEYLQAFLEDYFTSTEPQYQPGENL", "assay": "Inhibition of SRC (unknown origin) using FAM-labeled peptide and ATP as substrate preincubated for 10 mins followed by substrate addition measured after 1 hr by mobility shift assay"}, "[5]": {"biological_target": "Mast/stem cell growth factor receptor Kit (Homo sapiens, UniProt P10721)", "sequence (P10721 whole entry)": "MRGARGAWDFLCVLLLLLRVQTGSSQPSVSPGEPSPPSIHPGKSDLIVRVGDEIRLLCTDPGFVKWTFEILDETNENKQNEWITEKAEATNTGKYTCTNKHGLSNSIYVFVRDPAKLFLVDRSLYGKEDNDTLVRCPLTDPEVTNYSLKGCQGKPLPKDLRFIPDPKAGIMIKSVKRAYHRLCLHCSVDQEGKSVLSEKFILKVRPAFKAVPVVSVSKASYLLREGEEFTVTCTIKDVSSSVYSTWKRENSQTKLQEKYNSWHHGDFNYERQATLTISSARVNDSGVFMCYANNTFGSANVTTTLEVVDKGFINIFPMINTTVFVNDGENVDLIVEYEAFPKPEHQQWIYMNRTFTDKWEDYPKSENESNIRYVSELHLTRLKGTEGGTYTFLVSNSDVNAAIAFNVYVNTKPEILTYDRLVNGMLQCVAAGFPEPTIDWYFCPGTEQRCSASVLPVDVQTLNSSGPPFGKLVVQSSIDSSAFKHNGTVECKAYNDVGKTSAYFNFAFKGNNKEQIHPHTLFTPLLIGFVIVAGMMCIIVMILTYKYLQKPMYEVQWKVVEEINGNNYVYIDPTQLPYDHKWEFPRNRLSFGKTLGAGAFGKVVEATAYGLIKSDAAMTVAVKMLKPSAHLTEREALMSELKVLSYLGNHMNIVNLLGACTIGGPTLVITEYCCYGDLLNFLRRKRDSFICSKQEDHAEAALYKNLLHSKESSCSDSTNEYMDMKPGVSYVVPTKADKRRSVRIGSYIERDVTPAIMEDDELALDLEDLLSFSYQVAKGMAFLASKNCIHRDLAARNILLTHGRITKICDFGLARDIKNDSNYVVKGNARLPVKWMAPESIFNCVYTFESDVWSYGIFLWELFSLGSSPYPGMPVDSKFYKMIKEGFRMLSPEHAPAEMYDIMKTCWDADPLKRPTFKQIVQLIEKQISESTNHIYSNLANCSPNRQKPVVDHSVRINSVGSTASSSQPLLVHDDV", "assay": "Inhibition of c-Kit (unknown origin) using FAM-labeled peptide and ATP as substrate preincubated for 10 mins followed by substrate addition measured after 1 hr by mobility shift assay"}, "[6]": {"biological_target": "Cyclin-dependent kinase 4 (Homo sapiens, UniProt P11802)", "sequence (P11802 whole entry)": "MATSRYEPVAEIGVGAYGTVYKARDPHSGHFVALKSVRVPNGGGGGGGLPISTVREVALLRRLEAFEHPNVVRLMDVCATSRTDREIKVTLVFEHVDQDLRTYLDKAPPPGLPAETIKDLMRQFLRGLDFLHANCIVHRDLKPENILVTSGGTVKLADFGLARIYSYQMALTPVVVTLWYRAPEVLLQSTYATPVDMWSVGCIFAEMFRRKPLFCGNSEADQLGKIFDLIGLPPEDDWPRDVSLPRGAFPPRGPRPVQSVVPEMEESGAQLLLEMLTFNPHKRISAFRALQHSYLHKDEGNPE", "assay": "Inhibition of CDK4 (unknown origin) using FAM-labeled peptide and ATP as substrate preincubated for 10 mins followed by substrate addition measured after 1 hr by mobility shift assay"}, "[7]": {"biological_target": "T1, Serine/threonine-protein kinase Chk1 (Homo sapiens, UniProt O14757)", "T1 sequence (O14757 whole entry)": "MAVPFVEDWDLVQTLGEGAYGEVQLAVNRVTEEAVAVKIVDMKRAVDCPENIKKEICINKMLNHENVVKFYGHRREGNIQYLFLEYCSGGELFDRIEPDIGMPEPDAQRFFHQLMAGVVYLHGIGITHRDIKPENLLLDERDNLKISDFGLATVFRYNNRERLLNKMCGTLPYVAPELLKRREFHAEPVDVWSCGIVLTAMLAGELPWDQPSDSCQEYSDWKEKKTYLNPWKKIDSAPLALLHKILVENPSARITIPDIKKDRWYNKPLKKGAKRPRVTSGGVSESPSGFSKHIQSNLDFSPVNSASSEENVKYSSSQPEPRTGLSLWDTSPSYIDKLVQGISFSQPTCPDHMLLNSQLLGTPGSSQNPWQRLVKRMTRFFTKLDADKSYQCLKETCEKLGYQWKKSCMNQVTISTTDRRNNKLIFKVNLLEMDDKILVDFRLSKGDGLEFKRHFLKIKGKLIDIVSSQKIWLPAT", "assay": "Inhibition of CHK (unknown origin) using FAM-labeled peptide and ATP as substrate preincubated for 10 mins followed by substrate addition measured after 1 hr by mobility shift assay"}, "[8]": {"biological_target": "Cyclin-dependent kinase 2 (Homo sapiens, UniProt P24941)", "assay": "Inhibition of CDK2 (unknown origin) at 1 uM using FAM-labeled peptide and ATP as substrate preincubated for 10 mins followed by substrate addition measured after 1 hr by mobility shift assay"}, "[9]": {"biological_target": "T2, Serine/threonine-protein kinase Chk1 (Homo sapiens) (UniProt O14757)", "T2 sequence (whole entry)": "T1 sequence (O14757 whole entry)", "assay": "Inhibition of CHK (unknown origin) at 1 uM using FAM-labeled peptide and ATP as substrate preincubated for 10 mins followed by substrate addition measured after 1 hr by mobility shift assay"}, "[10]": {"system": "HT-29", "assay": "Inhibition of receptor tyrosine kinase in human HT-29 cells assessed as reduction in AKT phosphorylation at Ser473 residue after 24 hrs by Western blotting analysis", "format": "cell-based", "how_it_was_run": "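Cells cultured overnight, then treated with compound at different concentrations for 24 h. About 1×10⁶ cells harvested and immunoblotted for p-AKT (Ser473), AKT, p-ERK (Thr202/Tyr204), ERK, with GAPDH as loading control. Detection by chemiluminescence and gel imaging. Blots shown are representative of several experiments.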"}, "[11]": {"system": "HT-29", "assay": "Inhibition of colony formation in human HT-29 cells measured after 14 days by crystal violet staining-based assay", "format": "functional, cell-based", "how_it_was_run": "(§1)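 Cells plated and exposed to test agent at a range of concentrations for 14 days, then colonies counted. Colony formation expressed relative to vehicle-treated cells as mean ± SEM. Significance versus vehicle by unpaired two-tailed Student's t-test.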"}, "[12]": {"system": "MKN-74", "assay": "Inhibition of colony formation in human MKN74 cells measured after 14 days by crystal violet staining-based assay", "format": "functional, cell-based", "how_it_was_run": "as §1"}, "[13]": {"system": "HT-29", "assay": "Induction of apoptosis in human HT-29 cells assessed as early apoptotic cells at 0.3 uM incubated for 72 hrs by Annexin-V-FITC/propidium iodide staining-based flow cytometric analysis (reference value: 3.18%)", "format": "functional"}, "[14]": {"system": "HT-29", "assay": "Induction of apoptosis in human HT-29 cells assessed as early apoptotic cells at 1 uM incubated for 72 hrs by Annexin-V-FITC/propidium iodide staining-based flow cytometric analysis (reference value: 3.18%)", "format": "functional"}, "[15]": {"system": "HT-29", "assay": "Induction of apoptosis in human HT-29 cells assessed as early apoptotic cells at 3 uM incubated for 72 hrs by Annexin-V-FITC/propidium iodide staining-based flow cytometric analysis (reference value: 3.18%)", "format": "functional"}, "[16]": {"system": "MKN-74", "assay": "Induction of apoptosis in human MKN74 cells assessed as late apoptotic cells at 1 uM incubated for 72 hrs by Annexin-V-FITC/propidium iodide staining-based flow cytometric analysis (reference value: 12.42%)", "format": "functional"}, "[17]": {"system": "MKN-74", "assay": "Induction of apoptosis in human MKN74 cells assessed as late apoptotic cells at 3 uM incubated for 72 hrs by Annexin-V-FITC/propidium iodide staining-based flow cytometric analysis (reference value: 12.42%)", "format": "functional"}, "[18]": {"system": "HepG2", "assay": "Induction of apoptosis in human HepG2 cells assessed as late apoptotic cells at 0.3 uM incubated for 72 hrs by Annexin-V-FITC/propidium iodide staining-based flow cytometric analysis (reference value: 2.89%)", "format": "functional"}, "[19]": {"system": "HUVEC", "assay": "Induction of apoptosis in human HUVEC cells assessed as early apoptotic cells at 3 uM incubated for 48 hrs by Annexin-V-FITC/propidium iodide staining-based flow cytometric analysis (reference value: 3.63%)", "format": "functional"}, "[20]": {"assay": "Half life in human liver microsomes", "format": "ADME, Microsome"}, "[21]": {"assay": "Intrinsic clearance in human liver microsomes", "format": "ADME, Microsome", "conditions": "read-out: CLH"}, "[22]": {"assay": "Half life in mouse liver microsomes", "format": "ADME, Microsome"}, "[23]": {"assay": "Toxicity in nu/nu mouse xenografted with human HT-29 cells assessed as effect on body weight at 100 mg/kg, po qd for 18 days", "format": "organism-based", "conditions": "in vivo, 432 h", "how_it_was_run": "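Female nu/nu mice, 4–6 weeks old, implanted subcutaneously in the right flank with HT-29 cells (2×10⁶/mL). Once tumours reached 200 mm³, mice randomised to groups (n = 6) and dosed orally once daily at 100 mg/kg for 18 days. Body weight monitored during treatment. Results given as mean ± SD.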"}, "[24]": {"system": "MKN-74", "assay": "Induction of apoptosis in human MKN74 cells assessed as viable cells at 3 uM incubated for 72 hrs by Annexin-V-FITC/propidium iodide staining-based flow cytometric analysis (reference value: 76.84%)", "format": "functional", "conditions": "MKN-74, 72 h, read-out: Activity"}, "[25]": {"system": "MKN-74", "assay": "Induction of apoptosis in human MKN74 cells assessed as necrotic cells at 3 uM incubated for 72 hrs by Annexin-V-FITC/propidium iodide staining-based flow cytometric analysis (reference value: 6.29%)", "format": "functional"}}, "note": "Active and inactive are the calls of the source. No cut-off for these calls is given here."}
{"smiles": "COC(=O)c1ccc2c(c1)NC(=O)/C2=C(\\Nc1ccc(-n2c(C)ccc2CN2CCN(C)CC2)cc1)c1ccccc1", "values": [{"measurement": "Activity", "setting": "[1]", "value": 6.48, "unit": "%"}, {"measurement": "IC50", "setting": "[2]", "value": 9.9, "unit": "nM"}, {"measurement": "IC50", "setting": "[3]", "value": 6.3, "unit": "nM"}, {"measurement": "IC50", "setting": "[4]", "value": 178, "unit": "nM"}, {"measurement": "IC50", "setting": "[5]", "value": 17, "unit": "nM"}, {"measurement": "IC50", "setting": "[6]", "value": "> 1000", "unit": "nM"}, {"measurement": "IC50", "setting": "[7]", "value": "> 1000", "unit": "nM"}, {"measurement": "inhibition", "setting": "[8]", "value": "inactive"}, {"measurement": "inhibition", "setting": "[9]", "value": "inactive"}, {"measurement": "inhibition", "setting": "[10]", "value": "Dose-dependent effect"}, {"measurement": "inhibition", "setting": "[11]", "value": "Dose-dependent effect"}, {"measurement": "inhibition", "setting": "[12]", "value": "Dose-dependent effect"}, {"measurement": "Activity", "setting": "[13]", "value": 3.35, "unit": "%"}, {"measurement": "Activity", "setting": "[14]", "value": 1.52, "unit": "%"}, {"measurement": "Activity", "setting": "[15]", "value": 0.54, "unit": "%"}, {"measurement": "Activity", "setting": "[16]", "value": 22.1, "unit": "%"}, {"measurement": "Activity", "setting": "[17]", "value": 79.51, "unit": "%"}, {"measurement": "Activity", "setting": "[18]", "value": 4.64, "unit": "%"}, {"measurement": "Activity", "setting": "[19]", "value": 55.63, "unit": "%"}, {"measurement": "half-life", "setting": "[20]", "value": 21.2, "unit": "min"}, {"measurement": "CLint scaled", "setting": "[21]", "value": 82, "unit": "mL/min/kg"}, {"measurement": "half-life", "setting": "[22]", "value": 12.5, "unit": "min"}, {"measurement": "Activity", "setting": "[23]", "value": "Non-Toxic"}, {"measurement": "viability at 3 µM", "setting": "[24]", "value": 8.53, "unit": "%"}, {"measurement": "Activity", "setting": "[25]", "value": 4.15, "unit": "%"}]}
